Experimental data as given in ChEMBL document CHEMBL2146426, “Antitubercular nitrofuran isoxazolines with improved pharmacokinetic properties” (Bioorg Med Chem, 2012).
Converted amounts (≈) assume the structure as drawn.

Key:
[1] = test system: Mycobacterium tuberculosis; test: Antitubercular activity against Mycobacterium tuberculosis after 7 to 14 days by microbroth dilution technique; type: functional
Procedure, shortened: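 M. tuberculosis: CLSI microbroth dilution using two-fold serial drug dilutions in broth. Inoculum about 10^6 CFU/mL; top final concentration 200 µg/mL. Incubated aerobically at 37°C for 7 or 14 days. MIC taken as the lowest concentration preventing visible growth by eye.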

[2] = Solubility of the compound at pH 7.4 after 18 hrs by UV spectrometry; type: physicochemical; details: buffer, pH 7.4, 18 h
Procedure, shortened: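 10 mM DMSO stocks diluted 100-fold in system solution buffer pH 7.4 and held 18 h at room temperature. Filtered, diluted 1:1 with isopropanol and measured by UV (230–500 nm). Compared against a 600-fold diluted reference in buffer/isopropanol. Triplicates.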

[3] = Half life in mouse liver microsomes; type: ADME, Microsome
Procedure, shortened: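 Mouse liver microsomes at 0.6381 mg/mL protein in 0.1 M potassium phosphate pH 7.4 with EDTA. Reaction started with NADPH regenerating system at 37°C; six time points including 0, triplicate wells. Quenched in cold acetonitrile with warfarin internal standard, analysed by LC–MS. Half-life from a first-order least-squares fit.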

[4] = Half life in human liver microsomes; type: ADME, Microsome
[5] = Apparent permeability of the compound from apical to basal side of human Caco2 cells at 50 umol/L after 2 hrs by UPLC/MS analysis; type: ADME, cell-based; details: Caco-2
Procedure, shortened: (§1)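 Caco-2 monolayers grown 7 days on Transwell inserts, washed with HBSS/HEPES pH 7.4. Compound at 50 µmol/L added apically or basolaterally, then 2 h at 37°C. Receiver side sampled and quantified by UPLC/MS. Papp = (dQ/dt)/(A×C0), triplicates.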

[6] = Apparent permeability of the compound from basal to apical side of human Caco2 cells at 50 umol/L after 2 hrs by UPLC/MS analysis; type: ADME, cell-based; details: Caco-2; procedure, shortened: as §1
[7] = Efflux ratio of apparent permeability from basal to apical side to apical to basal side of human Caco2 cells; details: Caco-2
[8] = Plasma protein binding in mouse at 10 uM after 4 hrs by LC/MS analysis; type: ADME, cell-free; details: read-out: PPB (converted)
Procedure, shortened: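 Compound at 10 µM (0.1% DMSO) in mouse or human plasma. Rapid equilibrium dialysis (MWCO 8K) against DPBS pH 7.4, 4 h at 37°C with orbital shaking. Both chambers matrix-matched, precipitated with acetonitrile containing warfarin internal standard, quantified by LC–MS. %Free = buffer/plasma × 100; %Bound = 100 − %Free.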

[9] = test system: Staphylococcus aureus; test: Antibacterial activity against Staphylococcus aureus ATCC 29213 after overnight incubation by microbroth dilution technique; type: functional
Procedure, shortened: (§2)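 Two-fold serial broth dilutions per CLSI; inoculum about 10^5 CFU/mL; top final drug concentration 200 µg/mL; incubated aerobically overnight at 37°C. MIC read visually as the lowest concentration with no visible growth.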

[10] = test system: Streptococcus pyogenes; test: Antibacterial activity against Streptococcus pyogenes ATCC 700294 after overnight incubation by microbroth dilution technique; type: functional; procedure, shortened: as §2
[11] = test system: Streptococcus pneumoniae; test: Antibacterial activity against Streptococcus pneumoniae DAW27 after overnight incubation by microbroth dilution technique; type: functional; procedure, shortened: as §2
[12] = test system: Enterococcus faecalis; test: Antibacterial activity against Enterococcus faecalis ATCC 3186 after overnight incubation by microbroth dilution technique; type: functional; procedure, shortened: as §2
[13] = test system: Bacillus subtilis; test: Antibacterial activity against Bacillus subtilis ATCC 23857 after overnight incubation by microbroth dilution technique; type: functional
Procedure, shortened: (§3)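 Non-mycobacterial strains: two-fold serial dilutions in broth by CLSI microbroth dilution. Inoculum about 10^5 cfu/mL; top final drug concentration 200 µg/mL. Aerobic incubation at 37°C overnight. MIC read visually as the lowest concentration with no visible growth.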

[14] = test system: Bacillus anthracis; test: Antibacterial activity against Bacillus anthracis Sterne 34F2 after overnight incubation by microbroth dilution technique; type: functional; procedure, shortened: as §3
[15] = test system: Escherichia coli; test: Antibacterial activity against Escherichia coli K12 after overnight incubation by microbroth dilution technique; type: functional; details: K-12; procedure, shortened: as §3
[16] = Cmax in Sprague-Dawley rat at 10 mg/kg, iv; type: ADME, organism-based; parameters: dose 10 mg/kg, route intravenous; details: in vivo
Procedure, shortened: (§4)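 Rats, n=5, given 10 mg/kg IV via femoral vein catheter. Vehicle was 2% ethanol/saline or 30% DMSO/30% propylene glycol/20% PEG 3000/20% saline, depending on compound. Plasma sampled 0–48 h and urine collected in intervals to 48 h; both assayed by LC-MS/MS after acetonitrile precipitation. Non-compartmental analysis: CL = dose/AUC0-∞; fe = cumulative unchanged urinary amount/dose.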

[17] = AUC (0 to infinity) in Sprague-Dawley rat at 10 mg/kg, iv; type: ADME, organism-based; parameters: time infinity, dose 10 mg/kg, route intravenous; details: plasma; procedure, shortened: as §4
[18] = Half life in Sprague-Dawley rat at 10 mg/kg, iv; type: ADME, organism-based; parameters: dose 10 mg/kg, route intravenous; details: in vivo; procedure, shortened: as §4
[19] = Clearance in Sprague-Dawley rat at 10 mg/kg, iv; type: ADME, organism-based; parameters: dose 10 mg/kg, route intravenous; details: in vivo; procedure, shortened: as §4
[20] = Volume of distribution in Sprague-Dawley rat at 10 mg/kg, iv; type: ADME, organism-based; parameters: dose 10 mg/kg, route intravenous; details: in vivo; procedure, shortened: as §4
[21] = Drug excretion in Sprague-Dawley rat urine at 10 mg/kg, iv; type: ADME, organism-based; parameters: dose 10 mg/kg, route intravenous; details: read-out: Drug excretion; procedure, shortened: as §4
[22] = test system: Rattus norvegicus; test: Oral bioavailability in Sprague-Dawley rat at 100 mg/kg; type: ADME, organism-based; details: in vivo
Procedure, shortened: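 Fasted rats, n=5, dosed 100 mg/kg by oral gavage. Vehicle was 2% methanol, 60:40 PEG 3000/water or 10% vitamin E TPGS, depending on compound. Plasma sampled to 48 h and assayed by LC-MS/MS. F = (AUCoral×DoseIV)/(AUCIV×Doseoral), referenced to 10 mg/kg IV.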

[23] = test system: Vero; test: Cytotoxicity against african green monkey Vero cells after 72 hrs by MTT assay; type: cell-based; details: Chlorocebus sabaeus
Procedure, shortened: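 Vero cells in DMEM with 10% FBS, seeded at ~10% confluency and left to adhere overnight. Two-fold serial dilutions applied for 72 h at 37°C, 5% CO2. MTT read-out at 570 nm after overnight solubilization.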

[24] = test system: Rattus norvegicus; test: Toxicity in Sprague-Dawley rat assessed as seizures at 10 mg/kg, iv; type: organism-based; parameters: dose 10 mg/kg, route intravenous; details: in vivo
Procedure, shortened: (§5)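 Observed during rat IV pharmacokinetic study (n=5). Single 10 mg/kg dose via femoral vein catheter, flushed with heparinized locking solution. Vehicle was 2% ethanol/saline or 30% DMSO/30% propylene glycol/20% PEG 3000/20% saline. Animals followed with serial blood sampling to 48 h.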

[25] = test system: Rattus norvegicus; test: Toxicity in Sprague-Dawley rat assessed as mortality at 10 mg/kg, iv; type: organism-based; parameters: dose 10 mg/kg, route intravenous; details: in vivo; procedure, shortened: as §5
[26] = test system: Rattus norvegicus; test: Toxicity in Sprague-Dawley rat assessed as mortality at 100 mg/kg, po; type: organism-based; parameters: dose 100 mg/kg, route oral; details: in vivo
Procedure, shortened: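 Observed during rat oral pharmacokinetic study (n=5). Overnight-fasted animals, water ad libitum, received 100 mg/kg by oral gavage. Vehicle was compound-dependent: 2% methanol (sonicated), 60:40 PEG 3000/water, or 10% vitamin E TPGS. Animals followed with sampling to 48 h.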

[27] = Oral bioavailability in rat; type: ADME, organism-based; details: in vivo
[28] = Cmax in rat at 10 mg/kg, iv; type: ADME, organism-based; parameters: dose 10 mg/kg, route intravenous; details: in vivo
Procedure, shortened: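 Rats (n=5) given 10 mg/kg IV via femoral vein catheter. Vehicle was 2% ethanol/saline or 30% DMSO/30% propylene glycol/20% PEG 3000/20% saline, depending on compound. Serial plasma sampled 0–48 h and assayed by LC-MS/MS after acetonitrile precipitation. Cmax read by visual inspection of the concentration–time curve.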

[29] = AUC (0 to infinity) in rat at 10 mg/kg, iv; type: ADME, organism-based; parameters: time infinity, dose 10 mg/kg, route intravenous; details: plasma; procedure, shortened: as §4
[30] = species: Rattus norvegicus; test: Half life in rat; type: ADME, organism-based; details: in vivo
[31] = species: Rattus norvegicus; test: Clearance in rat; type: ADME, organism-based; details: in vivo
[32] = Volume of distribution in rat; type: ADME, organism-based; details: in vivo
Procedure, shortened: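 Plasma concentration–time data from rats (n=5) after IV 10 mg/kg or oral 100 mg/kg. Samples taken 0.25–48 h and measured by LC-MS/MS. Non-compartmental analysis; Vd calculated as AUMC0-∞ × dose divided by the square of AUC0-∞.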

[33] = Drug excretion in rat urine; type: ADME; details: read-out: Drug excretion

## O=[N+]([O-])c1ccc(C2=NOC(c3ccc(N4CCCCC4)cc3)C2)o1 (stereo not drawn)
[1]
  MIC: 6 µg/mL (≈ 17.6 µM)
[2]
  solubility: 1.1 µg/mL (≈ 3.22 µM)
[3]
  half-life: 46.8 min
[4]
  half-life: 28.2 min
[5]
  Papp A→B at 2 h, 50 µM: 7.61 ×10⁻⁶ cm/s
[6]
  Papp B→A at 2 h, 50 µM: 10.3 ×10⁻⁶ cm/s
[7]
  efflux ratio: 1.35
[8]
  fraction unbound at 4 h, 10 µM: 0.012
[9]
  MIC: 12.5 µg/mL (≈ 36.6 µM)
[10]
  MIC: 100 µg/mL (≈ 293 µM)
[11]
  MIC: 200 µg/mL (≈ 586 µM)
[12]
  MIC: > 200 µg/mL
[13]
  MIC: 50 µg/mL (≈ 146 µM)
[14]
  MIC: > 200 µg/mL
[15]
  MIC: > 200 µg/mL
[16]
  Cmax: 2280 ng/mL
[17]
  AUC(0-inf): 2750 ng·h/mL
[18]
  half-life: 167 min
[19]
  clearance: 62.8 mL/min/kg
[20]
  Vd: 10.9 L/kg
[21]
  dose excreted: 0%
[22]
  F: 29.4%
[23]
  IC50: 2.5 µg/mL (≈ 7.32 µM)
[24]
  Activity: Non-toxic
[25]
  Activity: Non-toxic
[26]
  Activity: Non-toxic

## CC1COc2c(N3CCN(C)CC3)c(F)cc3c(=O)c(C(=O)O)cn1c23 (stereo not drawn) [OFLOXACIN]
[27]
  bioavailability: 78%
[28]
  Cmax: 10900 ng/mL
[29]
  AUC(0-inf): 6100 ng·h/mL
[30]
  t1/2: 90 min
[31]
  CL: 14.3 mL/min/kg
[32]
  Vd: 0.99 L/kg
[33]
  dose excreted: 46%
